# Source: PubChem BioAssay (several laboratories)
# This is a sample that favours compounds with a hit; in the whole collection about 27% have one here.
# CYP2C9 inh – inhibitors of human CYP2C9; P11712; CYP2C9 Supersomes, luciferin-H conversion, luminescence; inhibition, % at 5 µM; 20% of 96,000 active; AID 777;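 active = blocking of liver enzyme CYP2C9 beyond about 50% at 5 µM, limit read from the data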
# Target sequence (P11712 whole entry, looked up): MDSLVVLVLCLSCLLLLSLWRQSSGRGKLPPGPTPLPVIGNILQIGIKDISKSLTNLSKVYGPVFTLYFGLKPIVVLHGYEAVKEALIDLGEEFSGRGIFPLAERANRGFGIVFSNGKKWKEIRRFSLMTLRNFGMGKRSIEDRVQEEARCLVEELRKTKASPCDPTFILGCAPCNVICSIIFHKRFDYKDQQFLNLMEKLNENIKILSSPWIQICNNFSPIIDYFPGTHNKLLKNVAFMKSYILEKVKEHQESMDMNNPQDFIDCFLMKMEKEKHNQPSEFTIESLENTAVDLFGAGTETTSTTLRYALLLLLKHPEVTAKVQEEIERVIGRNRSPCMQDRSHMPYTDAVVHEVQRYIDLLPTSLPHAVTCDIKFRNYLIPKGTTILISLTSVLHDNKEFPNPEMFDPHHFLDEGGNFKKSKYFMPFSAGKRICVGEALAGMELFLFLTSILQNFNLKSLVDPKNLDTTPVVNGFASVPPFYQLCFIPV
# Rev-RRE block – inhibitors of HIV-1 Rev-RRE RNA interaction | 0.79% of 97,000 active | P05866 | inhibition, % at 8 µM | AID 704 | Rev peptide-RRE RNA binding, FRET;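 active = inhibition above the screen-wide mean plus 3 SD, cut at about 35% in these data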;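 note: 0% = median DMSO wells and 100% = median Neomycin B control wells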
# Target sequence (P05866 whole entry, looked up): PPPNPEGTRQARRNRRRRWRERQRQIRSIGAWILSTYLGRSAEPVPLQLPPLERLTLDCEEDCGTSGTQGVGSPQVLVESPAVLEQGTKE
#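 Test system – labelled RRE RNA duplex and labelled Rev peptide · Signal – fluorescein-to-Cy5 FRET, 480 nm excitation · Evaluation – % inhibition of FRET ratio versus controls · Benchmarks – DMSO low control, neomycin B high control · Incubation – 5 min RNA-compound premix plus 15 min binding step, 25 °C · Medium – HEPES pH 7.5 salt buffer with EDTA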
# CYP2C19 inhib – blocks human cytochrome P450 2C19. CYP2C19 Supersomes, luciferin-H EGE luminescence, 30 min. inhibition, % at 5 µM. 21% of 96,000 active;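 active = CYP2C19 inhibition above a set limit at 5 µM in the primary screen, cut at about 50% in these data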;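 note: plate controls were negative control wells for no effect and 2.5 mM tranylcypromine positive control for full effect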
# Cav3 T inh – inhibitors of human Cav3.2 T-type calcium channel | Cav3.2-expressing cells, Fluo-4 calcium fluorescence FDSS; stronger effect = lower value | B-score at 10 µM | 4% of 100,000 active | AID 449739 | O95180;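 active = single-dose well whose peak fluorescence ratio is a statistical outlier from its plate by either plate-standardised score or position-corrected B-score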
# CYP2C9 act – increases human cytochrome P450 2C9 activity. P11712. recombinant CYP2C9, luciferin-H conversion, luminescence; stronger effect = higher value; factor 1 = untreated enzyme, 0 = blocked. activation factor at 5 µM. 1.4% of 96,000 active;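 active = activation factor of 2 or more for CYP2C9 at a 5 µM dose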;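 note: 0 = sulfaphenazole-blocked wells and 1 = vehicle-only wells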
# CYP2C19 act – increases human CYP2C19 enzyme activity; 96,000 tested, under 10 active; P33261; activation factor at 5 µM; recombinant CYP2C19, luciferin-H EGE luminescence; stronger effect = higher value; 0 = fully inhibited enzyme, 1 = untreated enzyme; AID 1025;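 active = activation factor of at least 2 at 5 µM in the primary screen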;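 note: 0 = wells with 2.5 mM tranylcypromine and 1 = vehicle-only wells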
# * = called active by the depositor; . = not tested or not shown; [ ] = another dose, or the depositor's remark.
SMILES,CYP2C9 inh,Rev-RRE block,CYP2C19 inhib,Cav3 T inh,CYP2C9 act,CYP2C19 act
Cc1ccc(C)n1-c1sccc1C(=O)O,2,-18,-1,0.25,1,1
CCOc1ccc(NC(=O)CSc2nc(C)cc(C)n2)cc1,.,-3,.,0.83,.,.
COc1ccc(O)c(C(=O)CC(=O)c2ccc(F)cc2)c1,9,0,26,-3.5,0.9,0.7
N#Cc1nc(COc2ccc(F)cc2)oc1NCCCn1ccnc1,88*,6,96*,0.25,0.1,0
O=C(c1cc(-c2cccs2)on1)N1CCCc2ccccc21,26,.,93*,-2.9,0.7,0.1
CCOC(=O)c1ccc(S(=O)(=O)N2CCC(C(=O)O)CC2)cc1,7,9,-1,1.2,0.9,1
O=C(Cn1cnc2ccc(Br)cc2c1=O)c1cccs1,52*,-1,78*,0.96,0.5,0.2
COc1cccc(/C=N/Nc2nc(Nc3ccccc3)nc(-n3nc(C)cc3C)n2)c1O,79*,-5,68*,.,0.2,0.3
Cn1c(SCc2ccc(C(=O)Nc3nccs3)cc2)nnc1-c1ccccc1,68*,10,32,0.46,0.3,0.7
O=C(CN1CCN(CC(=O)Nc2ccccc2C(F)(F)F)CC1)Nc1ccccc1F,7,5,85*,-0.026,0.9,0.2
COc1ccc(-n2c(SC3CCOC3=O)nc3ccccc3c2=O)cc1OC (configuration not stated),69*,1,40,0.11,0.3,0.6
Cc1ccc(S(=O)(=O)Cn2nnnc2CN(Cc2ccco2)CC2CCCO2)cc1 (configuration not stated),91*,9,84*,1.7,0.1,0.2
CC(C)[C@H](NC(=O)OC(C)(C)C)c1nnc(SCc2cccc(F)c2)o1,-2,2,5,-3.3,1,1
COc1cc(CNCc2ccncc2)cc(Br)c1OCc1ccccc1F,91*,7,86*,-1.4,0.1,0.1
CC(C(=O)NC(=O)NC1CCCCC1)N1CCN(c2ccccn2)CC1 (configuration not stated),57*,3,25,1.6,0.4,0.7
Cc1ccc2nc(-c3ccc(NC(=O)Cc4cccs4)cc3)[nH]c2c1,44,18,3,1.1,0.6,1
Cc1ccc(Cn2nnnc2CN2CCC(c3nc4ccc(Cl)cc4[nH]3)CC2)cc1,90*,12,89*,-5.7*,0.1,0.1
N#Cc1ccc(C23CC4(C2)[C@H](CN(CC2CCCCC2)[C@@H]4c2ccccc2)C3c2ccc(C(F)(F)F)cc2)cc1 (some centres not stated),.,.,.,-0.89,.,.
CCC(NS(=O)(=O)c1ccc(OC)cc1)C(=O)NCCC1=CCCCC1 (configuration not stated),34,3,31,-1.1,0.7,0.7
CCOc1ccc(Cc2nc(-c3nonc3N)no2)cc1OCC,7,.,50*,-1.4,0.9,0.5
O=C(C1CCCN(Cc2ccccc2Br)C1)N1CCCCC1 (configuration not stated),28,-3,7,0.44,0.7,0.9
CCc1ccc(NC(=O)CS(=O)CC(=O)NCC2OCCc3ccccc32)cc1 (configuration not stated),74*,12,46,-1.2,0.3,0.5
COc1ccccc1NC(=O)CN1CCN(CC(=O)Nc2ccc3c(c2)OCO3)CC1,34,.,88*,0.34,0.7,0.1
CCc1ccccc1NC(=O)CC1S/C(=N\c2nccs2)N(CC)C1=O (configuration not stated),97*,.,96*,-0.59,0,0
CCCNC(=O)CCn1c(-c2ccc(C)cc2)cc(C(=O)OCC)c1C,62*,2,66*,-0.43,0.4,0.3
SMILES,CYP2C9 inh,Rev-RRE block,CYP2C19 inhib,Cav3 T inh,CYP2C9 act,CYP2C19 act
CCCNc1nc(C)nc2c1cnn2CCc1ccccc1,15,4,89*,0.28,0.8,0.1
O=C(N/C(=N\O)c1ccccc1)Nc1ccc(Cl)cc1,56*,2,64*,-5*,0.4,0.4
CC(=O)Nc1cnn(Cc2ccc(Br)cc2)c1,23,2,66*,0.018,0.8,0.3
CC(C)c1ccc(/C=C/C(=O)n2nnc3ccccc32)cc1,-8,20,-22,.,1.1,1.2
O=C(c1cc(-c2ccncc2)nc2ccccc12)N1CCN(c2ccc(N3CCOCC3)nn2)CC1,68*,8,38,.,0.3,0.6
O=C(Nc1cccc(C(F)(F)F)c1)OCCN1CCN(Cc2ccccc2)CCC1=O,.,.,.,-0.56,.,.
CCOC(=O)c1cccc(NC(=O)CS(=O)(=O)Cc2nc(-c3cccc(OC)c3)oc2C)c1,76*,.,45,-5.2*,0.2,0.6
CCOC(=O)CSc1nc2ccccc2c(=O)n1C1CCCC1,36,8,16,-2.5,0.6,0.8
COc1ccc(C(=O)Nc2ccccc2C(=O)NCc2ccco2)cc1OC,36,.,20,-0.098,0.6,0.8
CCN(CC)S(=O)(=O)N1CCC(C(=O)NC2CCCc3ccccc32)CC1 (configuration not stated),.,-4,.,0.36,.,.
COC1(OC)C(/C=C/c2ccc(C)cc2)C(C#N)(C#N)C1(OC)OC (configuration not stated),.,0,.,-3.5,.,.
O=C(NCCc1cccc(Cl)c1)c1cccnc1,-2,7,40,-1,1,0.6
Clc1ccc(-c2onc3c2CCCC3)cc1,18,4,12,-0.45,0.8,0.9
CCc1ccc(CC)c(S(=O)(=O)Nc2ccc(C(=O)O)c(O)c2)c1,83*,-2,8,-0.88,0.2,0.9
COc1ccc(S(=O)(=O)N(CCCN2CCOCC2)Cc2cccc(OC)c2OC)cc1,6,11,58*,0.57,0.9,0.4
Cc1nnc(SCC(N)=O)n1CCc1ccccc1,.,8,.,0.48,.,.
COc1ccc(C2C=C(c3cccs3)Nc3nc(CCCO)nn32)cc1 (configuration not stated),47,129*[fluorescence artefact?],18,-12*,0.5,0.8
COc1ccc(CCNC(=O)Cn2nnc(-c3cccc(OC)c3OC)n2)cc1OC,22,7,43,0.74,0.8,0.6
Cc1ccc(S(=O)(=O)c2nc(N3CCOCC3)sc2Cl)cc1,6,6,36,-0.12,0.9,0.6
Cc1ccc(NC(=O)c2cc(NC(=O)c3ccco3)ccc2N2CCOCC2)cc1Cl,69*,8,47,0.3,0.3,0.5
CCCN(CCC)C(=O)CSc1nc2n[nH]c(C)c2c(=N)n1-c1ccc(OCC)cc1,34,-3,32,-6.2*,0.7,0.7
CCOC(=O)c1ccc(-n2c(N)c(C(=O)NCC3CCCO3)sc2=S)cc1 (configuration not stated),83*,-5,18,-0.41,0.2,0.8
C=CCC(c1ccccc1F)N(CCN1CCOCC1)C(=O)Nc1cccc(Cl)c1 (configuration not stated),87*,14,31,-2.9,0.1,0.7
CCOC(=O)CNC(=O)Cn1cnc2sc(C)c(S(=O)(=O)N3CCC(C)CC3)c2c1=O,.,6,.,0.028,.,.
